Experimental findings from ChEMBL document CHEMBL1123538, “Inhibitors of human purine nucleoside phosphorylase. Synthesis, purine nucleoside phosphorylase inhibition, and T-cell cytotoxicity of 2,5-diaminothiazolo[5,4-d]pyrimidin-7(6H)-one and 2,5-diaminothiazolo[4,5-d]pyrimidin-7(6H)-one. Two thio isosteres of 8-aminoguanine” (J Med Chem, 1986) are described below.

Where only a bound is given, the exact number is not on record here.

For experiment [1], the species on record is Homo sapiens. As to the kind of experiment: Cytotoxicity was evaluated against human MGL-8 B -lymphoblasts (Presence of 10 uM 2'-deoxyguanosine (W/GdR)). It is filed as functional. The note with it: MGL8. Put shortly: (§1)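 Cell growth measured as [3H]thymidine uptake. Lines kept in RPMI 1640 with 10% heat-inactivated fetal calf serum, L-glutamine and penicillin-streptomycin; assay run in RPMI 1640 plus 10% heat-inactivated horse serum.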

For experiment [2], the species on record is Homo sapiens. In words: Cytotoxicity was evaluated against human MGL-8 B -lymphoblasts (absence of 10 uM 2'-deoxyguanosine (Wo/GdR)). The note with it: MGL8. It is filed as functional. Put shortly: as §1
Experiment [3] relates to MOLT-4. As to the kind of experiment: Cytotoxicity was evaluated against human MOLT-4 T-lymphoblasts (absence of 10 uM 2'-deoxyguanosine (Wo/GdR)). It is filed as functional, cell-based. Put shortly: as §1
The subject of experiment [4] is MOLT-4. In words: Cytotoxicity was evaluated against human MOLT-4 T-lymphoblasts (presence of 10 uM 2'-deoxyguanosine (W/GdR)). It is filed as functional, cell-based. The method in brief: as §1
Experiment [5] deals with T1, Purine nucleoside phosphorylase (Homo sapiens, UniProt P00491).
T1 sequence (P00491 whole entry): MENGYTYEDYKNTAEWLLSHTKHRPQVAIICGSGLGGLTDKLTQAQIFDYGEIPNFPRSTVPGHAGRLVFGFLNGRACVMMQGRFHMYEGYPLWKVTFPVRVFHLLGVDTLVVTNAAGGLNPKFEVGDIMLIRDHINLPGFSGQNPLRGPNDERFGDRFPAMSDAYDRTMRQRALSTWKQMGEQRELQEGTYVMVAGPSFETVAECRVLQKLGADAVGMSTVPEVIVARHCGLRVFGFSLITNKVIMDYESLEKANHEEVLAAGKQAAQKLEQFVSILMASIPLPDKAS
In words: Compound was evaluated for 50% inhibition of purine nucleoside phosphorylase activity by was measured by the conversion of [8-14C]-inosine to [8-14C]-hypoxanthine. It is filed as functional.

Regarding `Nc1nc(O)c2nc(N)n([C@@H]3O[C@H](CO)[C@@H](O)[C@H]3O)c2n1`, the IC50 in the experiment listed under Homo sapiens [1] is more than 500 µM; in the experiment filed under Homo sapiens [2], more than 500 µM; with MOLT-4 [3], approximately 500 µM; in the experiment on MOLT-4 [4], 3.25 µM.

With `Nc1nc2sc(N)nc2c(=O)[nH]1`, the half-maximal inhibitory concentration (IC50) in the experiment listed under Homo sapiens [1] was more than 50 µM; in the experiment filed under Homo sapiens [2], more than 50 µM; with MOLT-4 [3] it was more than 50 µM; in the experiment on MOLT-4 [4] it was more than 50 µM; in experiment [5], 142 µM.

For `Nc1nc2nc(N)sc2c(=O)[nH]1`, the IC50 in the experiment filed under Homo sapiens [1] was more than 50 µM; in the experiment listed under Homo sapiens [2], more than 50 µM; with MOLT-4 [3] it was more than 50 µM; in the experiment on MOLT-4 [4], more than 50 µM; in experiment [5], approximately 330 µM.

Consider `Nc1nc2[nH]c(N)nc2c(=O)[nH]1` [8-AMINOGUANINE], for which the IC50 in the experiment filed under Homo sapiens [1] is more than 500 µM; in the experiment listed under Homo sapiens [2], more than 500 µM; in the experiment on MOLT-4 [3], approximately 400 µM; in the experiment with MOLT-4 [4], 2.35 µM; in experiment [5], 1.55 µM.

As a reminder, the IC50 is the concentration that gives 50% inhibition.
